Measurements: ChEMBL document CHEMBL1140884, “Oligodeoxyribonucleotide-based antagonists for Toll-like receptors 7 and 9” (2009)
Calls of active or inactive are those of the source.

Tests used:
[1] = biological target: T1, Toll-like receptor 9 (Mus musculus) (UniProt Q9EQU3); assay: Antagonist activity at TLR9 in mouse J774 cells assessed as inhibition of 5'-TCTGACRTTCT-X-TCTTRCAGTCT-3'-induced NF-kappaB activation pretreated for 1 hr; type: functional, cell-based
T1 sequence (whole entry): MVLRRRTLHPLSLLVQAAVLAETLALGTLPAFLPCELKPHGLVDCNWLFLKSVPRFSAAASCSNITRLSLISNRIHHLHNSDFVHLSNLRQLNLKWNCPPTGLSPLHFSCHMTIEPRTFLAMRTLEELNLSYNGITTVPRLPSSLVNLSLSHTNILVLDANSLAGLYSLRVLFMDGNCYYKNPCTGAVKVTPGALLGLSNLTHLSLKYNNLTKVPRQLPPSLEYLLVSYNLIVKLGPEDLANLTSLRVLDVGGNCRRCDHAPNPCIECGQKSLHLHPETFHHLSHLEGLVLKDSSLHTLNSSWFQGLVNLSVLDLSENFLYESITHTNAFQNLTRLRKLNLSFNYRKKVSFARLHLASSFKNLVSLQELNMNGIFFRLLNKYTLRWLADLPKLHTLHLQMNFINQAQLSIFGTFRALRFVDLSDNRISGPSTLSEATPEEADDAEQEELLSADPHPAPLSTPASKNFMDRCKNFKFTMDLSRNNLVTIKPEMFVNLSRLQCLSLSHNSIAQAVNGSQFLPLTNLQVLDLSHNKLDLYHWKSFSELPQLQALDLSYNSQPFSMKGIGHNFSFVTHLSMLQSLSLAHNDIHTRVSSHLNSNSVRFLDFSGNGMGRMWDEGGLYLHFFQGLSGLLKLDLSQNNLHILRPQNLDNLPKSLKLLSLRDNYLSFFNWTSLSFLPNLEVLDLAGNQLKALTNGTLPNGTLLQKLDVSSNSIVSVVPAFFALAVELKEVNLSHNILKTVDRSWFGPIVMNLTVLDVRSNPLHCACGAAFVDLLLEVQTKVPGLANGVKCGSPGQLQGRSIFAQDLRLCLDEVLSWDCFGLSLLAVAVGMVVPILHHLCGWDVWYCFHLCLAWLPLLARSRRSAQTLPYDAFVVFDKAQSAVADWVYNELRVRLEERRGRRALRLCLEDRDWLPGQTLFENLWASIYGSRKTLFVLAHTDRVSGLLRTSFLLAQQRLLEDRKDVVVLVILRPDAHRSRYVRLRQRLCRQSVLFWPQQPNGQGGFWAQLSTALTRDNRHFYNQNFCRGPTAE
How it was run: (§1)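 J774 cells at 5×10^6 cells/well were preincubated with antagonist for 1 h. Agonist was then added: TLR9 agonist 1 µg/mL, an RNA-based TLR7/8 agonist, or LPS 100 ng/mL. Antagonist was used at 5–40 µg/mL or at the indicated agonist ratios. Nuclear extracts were taken 1 h after agonist and analysed by EMSA.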

[2] = biological target: T1, Toll-like receptor 9 (Mus musculus); assay: Agonist activity at TLR9 in mouse J774 cells assessed as of NF-kappaB activation; type: functional, cell-based
How it was run: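 Murine J774 macrophages grown in DMEM with 10% FBS and plated at 5×10^6 cells/well. Nuclear extracts taken 1 h after agonist addition. NF-κB detected by EMSA on native polyacrylamide gels with autoradiography.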

B = assay: Inhibition of 5'-TCTGTCRTTCT-X-TCTTRCTGTCT-5'-induced IL6 secretion in MRL/lpr mouse splenic B cells after 24 hrs by ELISA; type: functional, cell-based
How it was run: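 Splenic B cells from MRL/lpr mice, purified by B-cell isolation kit (>95% B220+), cultured at 5×10^5 cells/200 μL in RPMI-1640 with 10% FBS and penicillin/streptomycin; stimulated with 1 μg/mL TLR9 agonist with or without antagonist at 0.3, 1 or 3 μg/mL, or antagonist 3 μg/mL alone. Supernatants taken at 24 h; IL-6 by sandwich ELISA.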

Mus musculus [3] = assay: Inhibition of 5'-UGCUGUUCUG-X-GUCUUGUCGU-5'-induced MCP1 production in C57BL/6 mouse treated 72 hrs before induction at 10 mg/kg, sc; type: functional; conditions: C57BL/6, sc, route subcutaneous
How it was run: (§2)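 Female C57BL/6 mice, 6-8 weeks, n = 3, given antagonist 10 mg/kg sc in the right flank. After 72 h, agonist given sc in the left flank: TLR7/8 RNA agonist at 50 mg/kg or TLR9 agonist at 0.25 mg/kg. Serum collected 2 h after agonist by retro-orbital bleeding; cytokines/chemokines by mouse 20-plex Luminex bead assay.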

Mus musculus [4] = assay: Inhibition of 5'-UGCUGUUCUG-X-GUCUUGUCGU-5'-induced IL12 production in C57BL/6 mouse treated 72 hrs before induction at 10 mg/kg, sc; type: functional; conditions: C57BL/6, sc, route subcutaneous; how it was run: as §2
[5] = biological target: T1, Toll-like receptor 9 (Mus musculus); assay: Antagonist activity in mouse J774 cells assessed as inhibition of 5'-UGCUGUUCUG-X-GUCUUGUCGU-5'-induced NF-kappaB activation
[6] = biological target: T1, Toll-like receptor 9 (Mus musculus); assay: Agonist activity at mouse TLR9 expressed in HEK293 cells assessed as activation of NF-kappaB at 10 ug/mL by SEAP reporter gene assay; type: functional, cell-based
How it was run: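 HEK293 cells stably expressing mouse TLR9 were transiently transfected with a SEAP reporter for 6 h. Compounds were added at 10 µg/mL for 18 h. SEAP was read with Quanti-Blue substrate and expressed as fold change in NF-κB activity.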

Mus musculus [7] = assay: Inhibition of 5'-TCTGACRTTCT-X-TCTTRCAGTCT-3'-induced IL12 production in C57BL/6 mouse pretreated before up to 48 hrs of induction at 10 mg/kg, sc; type: functional, organism-based; parameters: dose 10 mg/kg
How it was run: (§3)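 C57BL/6 mice received antagonist or control 10 mg/kg sc, either with TLR9 agonist 0.25 mg/kg sc or up to 48 h before it. Serum IL-12 was measured 2 h after agonist. Two or three independent experiments; mean ± SEM, Student's t test versus PBS.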

Mus musculus [8] = assay: Inhibition of 5'-TCTGACRTTCT-X-TCTTRCAGTCT-3'-induced IP10 production in C57BL/6 mouse treated 72 hrs before induction at 10 mg/kg, sc; type: functional; conditions: C57BL/6, sc, route subcutaneous
How it was run: (§4)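 Female C57BL/6 mice (n=3) received antagonist 10 mg/kg sc in the right flank. After 72 h, TLR9 agonist 0.25 mg/kg sc was given in the left flank. Serum was taken 2 h after agonist and cytokines/chemokines were measured by Luminex multiplex assay. Representative of at least three experiments.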

Mus musculus [9] = assay: Inhibition of 5'-TCTGACRTTCT-X-TCTTRCAGTCT-3'-induced IL12 production in C57BL/6 mouse at 10 mg/kg, sc; type: functional, organism-based; parameters: dose 10 mg/kg; how it was run: as §3
Mus musculus [10] = assay: Inhibition of 5'-UGCUGUUCUG-X-GUCUUGUCGU-5'-induced IL10 production in C57BL/6 mouse treated 72 hrs before induction at 10 mg/kg, sc; type: functional; conditions: C57BL/6, sc, route subcutaneous; how it was run: as §2
[11] = biological target: T1, Toll-like receptor 9 (Mus musculus); assay: Antagonist activity at TLR9 in mouse J774 cells assessed as inhibition of 5'-TCTGACRTTCT-X-TCTTRCAGTCT-3'-induced NF-kappaB activation; type: functional, cell-based; how it was run: as §1
Mus musculus [12] = assay: Inhibition of 5'-TCTGACRTTCT-X-TCTTRCAGTCT-3'-induced IL6 production in C57BL/6 mouse treated 72 hrs before induction at 10 mg/kg, sc; type: functional; conditions: C57BL/6, sc, route subcutaneous; how it was run: as §4

CO[C@@H]1[C@H](OP(=O)(S)OC[C@H]2O[C@@H](n3ccc(N)nc3=O)C[C@@H]2OP(=O)(S)OC[C@H]2O[C@@H](n3ccc4c(=O)[nH]c(N)nc43)C[C@@H]2OP(=O)(S)OC[C@H]2O[C@@H](n3cc(C)c(=O)[nH]c3=O)C[C@@H]2OP(=O)(S)OC[C@H]2O[C@@H](n3cc(C)c(=O)[nH]c3=O)C[C@@H]2OP(=O)(S)OC[C@H]2O[C@@H](n3ccc(N)nc3=O)C[C@@H]2OP(=O)(S)OC[C@H]2O[C@@H](n3cc(C)c(=O)[nH]c3=O)C[C@@H]2OP(=O)(S)OC[C@H]2O[C@@H](n3ccc(N)nc3=O)C[C@@H]2OP(=O)(S)OC[C@H]2O[C@@H](n3cc(C)c(=O)[nH]c3=O)C[C@@H]2OP(=O)(S)OC[C@H]2O[C@@H](n3cnc4c(=O)[nH]c(N)nc43)C[C@@H]2OP(=O)(S)OC[C@H]2O[C@@H](n3cc(C)c(=O)[nH]c3=O)C[C@@H]2O)[C@@H](COP(=O)(S)O[C@H]2[C@@H](OC)[C@H](n3cnc4c(=O)[nH]c(N)nc43)O[C@@H]2COP(=O)(S)O[C@H]2C[C@H](n3cc(C)c(=O)[nH]c3=O)O[C@@H]2COP(=O)(S)O[C@H]2C[C@H](n3ccc(N)nc3=O)O[C@@H]2COP(=O)(S)O[C@H]2C[C@H](n3cc(C)c(=O)[nH]c3=O)O[C@@H]2COP(=O)(S)O[C@H]2C[C@H](n3cnc4c(N)ncnc43)O[C@@H]2COP(=O)(S)O[C@H]2C[C@H](n3cc(C)c(=O)[nH]c3=O)O[C@@H]2COP(=O)(S)O[C@@H]2C[C@@H](n3ccc(N)nc3=O)O[C@H]2CO)O[C@H]1n1cnc2c(N)ncnc21 (stereo partly drawn)
inactive: Activity [2] | Activity [6]
active: Activity [1] Dose-dependent effect | Activity (B) Dose-dependent effect | Activity [5] Dose-dependent effect | Activity (Mus musculus [7]) | Activity (Mus musculus [9]) | Activity [11]
≥ 50%: inhibition in vivo at 10 mg/kg (Mus musculus [3]) | inhibition in vivo at 10 mg/kg (Mus musculus [4]) | inhibition in vivo at 10 mg/kg (Mus musculus [8]) | inhibition in vivo at 10 mg/kg (Mus musculus [10]) | inhibition in vivo at 10 mg/kg (Mus musculus [12])
